Assay results taken from ChEMBL document CHEMBL1123706, “Design of alternate substrate inhibitors of serine proteases. Synergistic use of alkyl substitution to impede enzyme-catalyzed deacylation” (J Med Chem, 1987).

What was measured:
[1] = target: T1, Neutrophil elastase (Homo sapiens, UniProt P08246); test: Binding affinity against human leukocyte elastase was determined
T1 sequence (P08246 whole entry): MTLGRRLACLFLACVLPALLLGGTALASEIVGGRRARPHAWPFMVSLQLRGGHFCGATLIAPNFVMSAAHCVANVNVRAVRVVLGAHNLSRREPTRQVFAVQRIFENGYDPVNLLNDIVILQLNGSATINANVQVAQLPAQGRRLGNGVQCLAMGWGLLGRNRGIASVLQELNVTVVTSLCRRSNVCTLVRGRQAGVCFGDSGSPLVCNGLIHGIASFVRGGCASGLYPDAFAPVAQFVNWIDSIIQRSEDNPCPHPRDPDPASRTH
Method in brief: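 Elastase purified from human leukocytes and assayed by the progress-curve method. Enzyme turnover of a fluorogenic coumarin substrate at about 0.04 Km served as a probe of free enzyme. Buffer was 25 mM K+ HEPES, 1 M NaCl, 0.1% Brij 35, pH 7.8, 25 °C. Read-out was fluorescence at 400 nm excitation and 505 nm emission.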

[2] = target: T2, Neutrophil elastase (Homo sapiens) (UniProt P08246); test: Rate of deacylation by human leukocyte elastase
T2 sequence (whole entry): T1 sequence (P08246 whole entry)
Method in brief: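 Otherwise, acyl enzyme was prepared and isolated on Sephadex G-25 at low pH. Deacylation was followed as the return of activity after dilution into assay buffer containing fluorogenic substrate.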

[3] = target: T2, Neutrophil elastase (Homo sapiens)

Structure (SMILES) | Ki [1] [nM] | k off [2] [s⁻¹] | k1 [3] [M⁻¹ s⁻¹]
Cc1cccc2nc(NC(C)C)oc(=O)c12 | 1.5 |  | 
CCNc1nc2ccccc2c(=O)o1 | 51 |  | 
CNc1nc2cccc(C)c2c(=O)o1 | 31000 | 0.15 | 4800
CCCNc1nc2ccccc2c(=O)o1 | 91 |  | 
CCc1cccc2nc(NC(C)C)oc(=O)c12 | 0.94 |  | 
CCCCNc1nc2cccc(CC)c2c(=O)o1 | 4.2 | 0.00053 | 130000
CCCCCCNc1nc2ccccc2c(=O)o1 | 3600 |  | 
CCC(C)Nc1nc2ccccc2c(=O)o1 (centres undefined) | 43 |  | 
CCCCNc1nc2cccc(C)c2c(=O)o1 | 23 |  | 
CNc1nc2ccccc2c(=O)o1 | 6900 |  | 
CCCNc1nc2cccc(C)c2c(=O)o1 | 6 | 0.00034 | 56000
CCc1cccc2nc(N)oc(=O)c12 | 5100 |  | 
Nc1nc2ccccc2c(=O)o1 | 63000 |  | 
CCCCNc1nc2ccccc2c(=O)o1 | 84 |  | 
CC(C)Nc1nc2ccccc2c(=O)o1 | 52 | 0.003 | 59000
CCNc1nc2cccc(C)c2c(=O)o1 | 34 |  | 
